This passage reports IC50 results from ChEMBL document CHEMBL1140342, “Antitumor activity of C-methyl-beta-D-ribofuranosyladenine nucleoside ribonucleotide reductase inhibitors” (J Med Chem, 2005).

Holding throughout (format): functional, cell-based
One assay deals with MCF7. The experiment in a line: In vitro inhibitory activity against human breast carcinoma MCF-7 cell line. In short, it runs like this:
(§1)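 Cells kept in 10% FBS medium, RPMI 1640 for K562/K562IU and MEM alpha for HT-29/MCF-7; adherent lines trypsinized to single-cell suspension. Log-phase cells seeded at about 50 000 cells/mL, acclimatized 24 h, then exposed to compound dilutions (up to 100 μM) in triplicate for 48 h at 37 °C, 5% CO2. MTS/PMS tetrazolium reduction 3 h, A490; IC50 = concentration giving 50% growth inhibition.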

Assay [1] relates to K562. The experiment in a line: In vitro inhibitory activity against human leukemia K562IU cell line. The method, boiled down:
as §1

Assay [2] deals with K562. The experiment in a line: In vitro inhibitory activity against human myelogenous leukemia K562 cell line. In short, it runs like this:
as §1

The next assay relates to HT-29. As to the kind of experiment: In vitro inhibitory activity against human colon carcinoma HT-29 cell line. The method, boiled down:
as §1

On to `C[C@]1(O)C(n2cnc3c(N)nc(Cl)nc32)O[C@H](CO)[C@H]1O` (stereo partly drawn), for which the IC50 in the assay on MCF7, in the assay on K562 [1], with K562 [2] and with HT-29 was above 100 µM each time.
As for `C[C@]1(O)C(n2cnc3c(NC4CC4)ncnc32)O[C@H](CO)[C@H]1O` (stereo partly drawn), the IC50 with MCF7, in the assay with K562 [1], in the assay on K562 [2] and in the assay with HT-29 was above 100 µM throughout.
Regarding `CNc1ncnc2c1ncn2C1O[C@H](CO)[C@@H](O)[C@@]1(C)O` (stereo partly drawn), the IC50 with MCF7, with K562 [1], with K562 [2] and in the assay on HT-29 was above 100 µM each time.
On to `C[C@@]1(O)[C@H](O)[C@@H](CO)O[C@H]1n1cnc2c(N)ncnc21`, for which the IC50 (usually the concentration at which inhibition is half-maximal) was above 100 µM in the assay with MCF7, above 100 µM in the assay on K562 [1], 16 µM in the assay on K562 [2] and above 100 µM in the assay on HT-29.
Turning to `OC[C@H]1O[C@@H](n2cnc3c(NC4CC4)ncnc32)C(O)[C@@H]1O` (single isomer, unassigned), the IC50 in the assay with MCF7 is 93.4 µM; in the assay with K562 [1] it was above 100 µM; in the assay on K562 [2] it was above 100 µM; in the assay on HT-29, above 100 µM.
As to `Nc1nc(Cl)nc2c1ncn2[C@@H]1O[C@H](CO)[C@@H](O)C1O` (single isomer, unassigned), the IC50 in the assay on MCF7 was determined as 72.6 µM; in the assay on K562 [1], 19.5 µM; in the assay on K562 [2], 15.4 µM; in the assay on HT-29, 85.6 µM.
Consider `C[C@@]1(n2cnc3c(N)ncnc32)O[C@H](CO)[C@@H](O)C1O` (single isomer, unassigned), for which the IC50 in the assay on MCF7 was above 100 µM; in the assay on K562 [1], above 100 µM; in the assay on K562 [2] it was 53 µM; with HT-29, above 100 µM.
Turning to `CNc1ncnc2c1ncn2[C@@H]1O[C@H](CO)[C@@H](O)C1O` (single isomer, unassigned), the IC50 in the assay with MCF7, with K562 [1], with K562 [2] and in the assay with HT-29 was above 100 µM throughout.
With `C[C@]1(O)C(O)[C@H](n2cnc3c(N)ncnc32)O[C@@H]1CO` (single isomer, unassigned), the IC50 with MCF7 amounted to 17.5 µM; in the assay with K562 [1], 38.3 µM; in the assay with K562 [2], 18.2 µM; with HT-29, 23.2 µM.
With `C[C@]1(O)C(O)C(n2cnc3c(N)nc(Cl)nc32)O[C@@H]1CO` (single isomer, unassigned), the half-maximal inhibitory concentration (IC50) in the assay on MCF7, in the assay with K562 [1], in the assay with K562 [2] and in the assay on HT-29 was above 100 µM each time.
For the compound `CNc1ncnc2c1ncn2C1O[C@H](CO)[C@@](C)(O)C1O` (single isomer, unassigned), the IC50 with MCF7 turned out to be 68.1 µM; in the assay with K562 [1] it was 93.8 µM; with K562 [2] it was 43.9 µM; with HT-29, 74.3 µM.
The matching figures for `C[C@]1(O)C(O)C(n2cnc3c(NC4CC4)ncnc32)O[C@@H]1CO` (single isomer, unassigned): above 100 µM, above 100 µM, 73 µM and above 100 µM.
